In ChEMBL document CHEMBL1159312, “Novel bioactive clerodane diterpenoids from the leaves and twigs of Casearia sylvestris” (J Nat Prod, 2002):
pIC50: −log10 of the molar value. In brackets after ≈: the same amount, converted by molar mass.

What was measured:
HCT-116 = experiment: Cytotoxicity against human HCT116 cells after 72 hrs by MTS method; format: functional, cell-based; conditions: HCT-116, 72 h
Method in brief: (§1)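 Cells grown in McCoy's 5A with 10% heat-inactivated fetal bovine serum and seeded 24 h before dosing. Serially diluted compound was added, then incubated 72 h at 37 °C. MTS with phenazine methosulfate was added for 3 h more, and absorbance at 492 nm gave survival relative to untreated controls. IC50 was taken from six-point curves (5-fold dilutions), each point in duplicate.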

LX-1 = experiment: Cytotoxicity against human LX1 cells after 72 hrs by MTS method; format: functional, cell-based; conditions: LX-1, 72 h; method in brief: as §1
A2780 = experiment: Cytotoxicity against human A2780 cells after 72 hrs by MTS method; format: functional, cell-based; conditions: A2780, 72 h; method in brief: as §1
Aspergillus niger = experiment: Antifungal activity against Aspergillus niger; format: functional
Method in brief: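 Disk diffusion assay measuring growth inhibition of Aspergillus niger, run by an earlier published method. The zone of inhibition is reported as an area rather than a diameter.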

KB = experiment: Cytotoxicity against human KB cells after 72 hrs by MTS method; format: functional, cell-based

Compound: CC[C@@]1(O)C(=O)OCc2c1cc1n(c2=O)Cc2cc3ccccc3nc2-1 [CAMPTOTHECIN]
- pIC50 (HCT-116): 8.05
- pIC50 (LX-1): 6.92
- pIC50 (A2780): 8.40

Compound: C=C/C(C)=C/C[C@]1(C)[C@H](C)C[C@H](O)[C@]23C(=C[C@@H](OC(=O)CCCCC)C[C@@H]12)[C@@H](OC(C)=O)O[C@H]3OC(C)=O [CASEARVESTRIN C]
- inhibition zone (IZ) (Aspergillus niger): 177 mm2
- pIC50 (HCT-116): 6.59
- pIC50 (LX-1): 6.54
- pIC50 (A2780): 6.38
- EC50 (KB): 0.34 µg/mL (≈ 0.638 µM)

Compound: C[C@@H]1[C@H](O)[C@@H](C)/C=C/C=C/C=C/C=C/C=C/C=C/C=C/[C@H](O[C@@H]2O[C@H](C)[C@@H](O)[C@H](N)[C@@H]2O)C[C@@H]2O[C@](O)(C[C@@H](O)C[C@@H](O)[C@H](O)CC[C@@H](O)C[C@@H](O)CC(=O)O[C@H]1C)C[C@H](O)[C@H]2C(=O)O [AMPHOTERICIN B]
- inhibition zone (IZ) (Aspergillus niger): 254 mm2

Compound: C=C/C(C)=C/C[C@]1(C)[C@H](C)C[C@H](O)[C@]23C(=C[C@@H](OC(=O)C(C)C)C[C@@H]12)[C@@H](OC(C)=O)O[C@H]3OC(C)=O [CASEARVESTRIN A]
- inhibition zone (IZ) (Aspergillus niger): 348 mm2
- pIC50 (HCT-116): 6.15
- pIC50 (LX-1): 6.27
- pIC50 (A2780): 6.09
- EC50 (KB): 1.4 µg/mL (≈ 2.77 µM)

Compound: C=C/C(C)=C/C[C@]1(C)[C@H](C)C[C@H](O)[C@]23C(=C[C@@H](OC(=O)C(C)CC)C[C@@H]12)[C@@H](OC(C)=O)O[C@H]3OC(C)=O (some centres undefined) [CASEARVESTRIN B]
- inhibition zone (IZ) (Aspergillus niger): 296 mm2
- pIC50 (HCT-116): 6.60
- pIC50 (LX-1): 6.70
- pIC50 (A2780): 6.49
- EC50 (KB): 1.4 µg/mL (≈ 2.7 µM)
